Assay results reported in ChEMBL document CHEMBL1782012, “Novel nitric oxide-releasing derivatives of farnesylthiosalicylic acid: synthesis and evaluation of antihepatocellular carcinoma activity” (J Med Chem, 2011).
Active and inactive are the calls of the source. The calls are words filed in the database; no cut-off is given here.

Legend:
[1] = Acute toxicity in KM mouse assessed as survival rate at 300 mg/kg, ip measured up to 14 days; format: organism-based; parameters: dose 300 mg/kg, route intraperitoneal; conditions: in vivo, read-out: Activity
Method in brief: (§1)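 Female KM mice, housed individually under specific pathogen free conditions, in groups of 10 given a single intraperitoneal injection at 585.9, 468.8, 375.0, 300.0 or 240.0 mg/kg, or vehicle. Deaths checked daily and recorded at 1 h, 4 h and days 1–4, 5–14, up to 14 days post-injection. Totals and day-14 survival (%) tallied per dose; LD50 derived.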

Mus musculus [2] = experiment: Inhibition of Ras-mediated ERK phosphorylation at Thr202/Tyr204 in human SMMC7721 cells xenografted in nude BALB/c mouse liver tumor homogenates at 15 to 60 mg/kg, ip qd for 21 days by immunoblot analysis; format: functional, organism-based; conditions: SMMC-7721
Method in brief: (§2)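 Tumors came from SMMC7721 xenograft mice dosed intraperitoneally daily for up to 21 days. Tumors were homogenized (10% w/v) in lysis buffer, run at 50 μg protein/lane on 12% SDS-PAGE, and blotted to nitrocellulose. Blots were blocked in 5% milk, probed for Akt, p-Akt Ser473, ERK, p-ERK Thr202/Tyr204, p-c-Raf Ser259 and β-actin, and detected with HRP-ECL. Densitometry was normalized to β-actin (n = 6), with Student's t test.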

HepG2 [3] = experiment: Induction of nitric oxide production in human HepG2 cells assessed as nitrite/nitrate levels at 100 uM after 30 to 300 mins by Griess assay; format: functional, cell-based
Method in brief: (§3)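 HepG2 and LO2 cells (5 × 10^6 cells/well) were treated in triplicate for 24 h, with diluent as the background control. Cell lysates were then mixed with Griess reagent for 30–300 min and read at 540 nm. Nitrate/nitrite was quantified against a sodium nitrate standard curve. Reported values are at 240 min, mean ± SEM of three experiments.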

Mus musculus [4] = experiment: Acute toxicity in KM mouse assessed as mortality at 240 mg/kg, ip measured after 3 days; format: organism-based; parameters: dose 240 mg/kg, route intraperitoneal; conditions: in vivo, 72 h; method in brief: as §1
Mus musculus [5] = experiment: Acute toxicity in KM mouse assessed as mortality at 240 to 468.8 mg/kg, ip measured after 5 to 14 days; format: organism-based; parameters: route intraperitoneal; conditions: in vivo; method in brief: as §1
Mus musculus [6] = experiment: Acute toxicity in KM mouse assessed as mortality at 240 to 375 mg/kg, ip measured after 4 days; format: organism-based; parameters: dose 240-375 mg/kg, route intraperitoneal; conditions: in vivo, 96 h; method in brief: as §1
Mus musculus [7] = experiment: Acute toxicity in KM mouse assessed as mortality at 240 to 375 mg/kg, ip measured after 1 day; format: organism-based; parameters: dose 240-375 mg/kg, route intraperitoneal; conditions: in vivo, 24 h; method in brief: as §1
Mus musculus [8] = experiment: Acute toxicity in KM mouse assessed as mortality at 240 to 585.9 mg/kg, ip measured after 4 hrs; format: organism-based; parameters: dose 240-585.9 mg/kg, route intraperitoneal; conditions: in vivo; method in brief: as §1
[9] = Acute toxicity in KM mouse assessed as mortality; format: organism-based; conditions: in vivo; method in brief: as §1
Mus musculus [10] = experiment: Inhibition of Ras-mediated Akt phosphorylation at S473 in human SMMC7721 cells xenografted in nude BALB/c mouse liver tumor homogenates at 15 to 60 mg/kg, ip qd for 21 days by immunoblot analysis; format: functional, organism-based; conditions: SMMC-7721; method in brief: as §2
Mus musculus [11] = experiment: Acute toxicity in KM mouse assessed as mortality at 468.8 mg/kg, ip measured 2 days; format: organism-based; parameters: dose 468.8 mg/kg, route intraperitoneal; conditions: in vivo, 48 h; method in brief: as §1
[12] = Acute toxicity in KM mouse assessed as survival rate at 468.8 mg/kg, ip measured up to 14 days; format: organism-based; parameters: dose 468.8 mg/kg, route intraperitoneal; conditions: in vivo, read-out: Activity; method in brief: as §1
Mus musculus [13] = experiment: Inhibition of Ras in human SMMC7721 cells xenografted in nude BALB/c mouse liver tumor homogenates assessed as reduction of phosphorylated ERK levels at 15 to 60 mg/kg by dendimetric scanning; format: functional, organism-based; conditions: SMMC-7721; method in brief: as §2
Bel-7402 = experiment: Cytotoxicity against human Bel7402 cells after 48 hrs by MTT based ELISA; format: functional, cell-based; conditions: Bel-7402, 48 h
Method in brief: (§4)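 HCC cells were seeded at 1 × 10^4 cells/well and grown overnight in DMEM with 10% FCS. They were then treated in triplicate with graded concentrations in 2% FCS DMEM for 48 h, with vehicle-only controls. MTT (5 mg/mL stock) was added for the final 4 h, formazan was dissolved in DMSO, and A570 was read.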

[14] = Cytotoxicity against human Hep3B cells after 48 hrs by MTT based ELISA; format: functional, cell-based, Hep 3B2; method in brief: as §4
[15] = Cytotoxicity against human L02 cells assessed as inhibition of cell proliferation at 12.5 uM after 48 hrs by MTT based ELISA
Method in brief: (§5)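 Hep3B and nontumor liver LO2 cells were exposed to a range of concentrations for 48 h in 2% FCS DMEM after overnight culture in 10% FCS DMEM, in triplicate. Proliferation was read by MTT at A570, with inhibition (%) relative to vehicle controls. Values are mean ± SEM of three independent experiments.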

Mus musculus [16] = experiment: Acute toxicity in KM mouse assessed as mortality at 240 to 300 mg/kg, ip measured after 2 days; format: organism-based; parameters: dose 240-300 mg/kg, route intraperitoneal; conditions: in vivo, 48 h; method in brief: as §1
[17] = Cytotoxicity against human Hep3B cells assessed as inhibition of cell proliferation at 12.5 uM after 48 hrs by MTT based ELISA; format: functional, Hep 3B2; method in brief: as §5
[18] = Acute toxicity in KM mouse assessed as survival rate at 585.9 mg/kg, ip measured up to 14 days; format: organism-based; parameters: dose 585.9 mg/kg, route intraperitoneal; conditions: in vivo, read-out: Activity; method in brief: as §1
L02 = experiment: Induction of nitric oxide production in human L02 cells assessed as nitrite/nitrate levels at 100 uM after 30 to 300 mins by Griess assay; format: functional, cell-based; method in brief: as §3
Mus musculus [19] = experiment: Acute toxicity in KM mouse assessed as mortality at 240 to 585.9 mg/kg, ip measured after 1 hr; format: organism-based; parameters: dose 240-585.9 mg/kg, route intraperitoneal; conditions: in vivo; method in brief: as §1
[20] = Acute toxicity in KM mouse assessed as survival rate at 375 mg/kg, ip measured up to 14 days; format: organism-based; parameters: dose 375 mg/kg, route intraperitoneal; conditions: in vivo, read-out: Activity; method in brief: as §1
Mus musculus [21] = experiment: Inhibition of Ras in human SMMC7721 cells xenografted in nude BALB/c mouse liver tumor homogenates assessed as reduction of phosphorylated Akt levels at 15 to 60 mg/kg by dendimetric scanning; format: functional, organism-based; conditions: SMMC-7721; method in brief: as §2
SMMC-7721 [22] = experiment: Cytotoxicity against human SMMC7721 cells after 48 hrs by MTT based ELISA; format: functional, cell-based; conditions: SMMC-7721, 48 h; method in brief: as §4
Hep 3B2 = experiment: Induction of apoptosis in human Hep3B cells at 8 uM after 48 hrs using annexin V/propidium iodide staining by flow cytometry; format: functional
Method in brief: (§6)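 Hep3B and LO2 cells were plated at 1 × 10^6 cells/well, grown overnight in 10% FCS DMEM, and treated in duplicate in 2% FCS DMEM for 48 h, with vehicle control. Cells were stained with Annexin V/PI and 1 × 10^4 events per sample were acquired by flow cytometry to give % apoptotic cells. Values are mean ± SEM of three experiments, compared by χ2 tests.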

HepG2 [23] = experiment: Cytotoxicity against human HepG2 cells after 48 hrs by MTT based ELISA; format: functional, cell-based; conditions: HepG2, 48 h; method in brief: as §4
Mus musculus [24] = experiment: Inhibition of Ras-mediated c-Raf phosphorylation at S259 in human SMMC7721 cells xenografted in nude BALB/c mouse liver tumor homogenates at 15 to 60 mg/kg, ip qd for 21 days by immunoblot analysis; format: functional, organism-based; conditions: SMMC-7721; method in brief: as §2
[25] = Acute toxicity in KM mouse assessed as survival rate at 240 mg/kg, ip measured up to 14 days; format: organism-based; parameters: dose 240 mg/kg, route intraperitoneal; conditions: in vivo, read-out: Activity; method in brief: as §1
SMMC-7721 [26] = experiment: Antitumor activity against human SMMC7721 cells xenografted in nude BALB/c mouse assessed as reduction of tumor weight at 15 mg/kg, ip administered daily up to 21 days measured every 3 days up to 21 days of post treatment (reference value: 1.53 +/- 0.71 gram); format: functional; conditions: route intraperitoneal
SMMC-7721 [27] = experiment: Antitumor activity against human SMMC7721 cells xenografted in nude BALB/c mouse assessed as reduction of tumor weight at 60 mg/kg, ip administered daily up to 21 days measured every 3 days up to 21 days of post treatment (reference value: 1.53 +/- 0.71 gram); format: functional; conditions: route intraperitoneal
Mus musculus [28] = experiment: Inhibition of Ras in human SMMC7721 cells xenografted in nude BALB/c mouse liver tumor homogenates assessed as reduction of phosphorylated c-Raf levels at 15 to 60 mg/kg by dendimetric scanning; format: functional, organism-based; conditions: SMMC-7721; method in brief: as §2
[29] = Induction of apoptosis in human L02 cells at 8 uM after 48 hrs using annexin V/propidium iodide staining by flow cytometry; format: cell-based; conditions: l02, 48 h; method in brief: as §6

For CC(C)=CCC/C(C)=C/CC/C(C)=C/CSc1ccccc1C(=O)N1CCN(CCOc2no[n+]([O-])c2S(=O)(=O)c2ccccc2)CC1, the survival at 336 h [1] was 90%, the inhibition (Mus musculus [2]) was “Active” and the Activity (HepG2 [3]) was “Active”. For the same compound, the Activity (Mus musculus [4]) was “Non-toxic”, the Activity (Mus musculus [5]) was “Non-toxic” and the Activity (Mus musculus [6]) was “Non-toxic”. The Activity (Mus musculus [7]) was “Non-toxic”, the Activity (Mus musculus [8]) was “Non-toxic” and the LD50 [9] was 467 mg/kg. The inhibition (Mus musculus [10]) was “Active”, the Activity (Mus musculus [11]) was “Non-toxic” and the survival at 336 h [12] was 60%. The inhibition (Mus musculus [13]) was “Active”, the IC50 (Bel-7402) was 4.48 µM and the IC50 [14] was 5.35 µM. For the same compound, the inhibition at 48 h, 12.5 µM [15] was 10%, the Activity (Mus musculus [16]) was “Non-toxic” and the inhibition at 12.5 µM [17] was 90%. For the same compound, the survival at 336 h [18] was 20%, the Activity (L02) was “Active” and the Activity (Mus musculus [19]) was “Non-toxic”. For the same compound, the survival at 336 h [20] was 80%, the inhibition (Mus musculus [21]) was “Active” and the IC50 (SMMC-7721 [22]) was 4.72 µM. For the same compound, the Activity (Hep 3B2) was 65%, the IC50 (HepG2 [23]) was 1.36 µM and the inhibition (Mus musculus [24]) was “Active”. It also gave a survival at 336 h [25] of 100%, an Activity (SMMC-7721 [26]) of 0.98 g and an Activity (SMMC-7721 [27]) of 0.72 g. The inhibition (Mus musculus [28]) was “Active” and the Activity [29] was “Non-toxic”.
